The MIC is the smallest concentration in the dilution series that meets the test's criterion for growth inhibition.

Converted amounts (≈) assume the structure as drawn. The source made the active and inactive calls.

Among the data in ChEMBL document CHEMBL4041461, “Discovery of 6,7-dihydro-3H-pyrano[4,3-c]isoxazol-3-ones as a new class of pathogen specific anti-leptospiral agents” (Eur J Med Chem, 2017) are MIC and Activity values, retold here.

Type in all cases: functional
A short description of test [1]: Antibacterial activity against Leptospira interrogans serovar Canicola Hond Utrecht IV after 2 hrs by micro dilution assay.
Test [2] in a line: Antibacterial activity against Leptospira interrogans serovar Ballum Mus 127 after 2 hrs by micro dilution assay. Conditions: Mus 127, 2 h.
A short description of test [3]: Antibacterial activity against Leptospira interrogans serovar Pyrogenes Salinem after 2 hrs by micro dilution assay.
Test [4] can be described thus: Antibacterial activity against Leptospira interrogans serovar Grippotyphosa Moskva V after 2 hrs by micro dilution assay.
The nature of test [5]: Antibacterial activity against Leptospira interrogans serovar Hebdomadis after 2 hrs by micro dilution assay.
Test [6] is described as follows: Antibacterial activity against Leptospira interrogans serovar Autumnalis N2 after 2 hrs by micro dilution assay. As to conditions: N2, 2 h.
The nature of test [7]: Antibacterial activity against Leptospira interrogans serovar Icterohaemorrhagiae RGA after 2 hrs by micro dilution assay.
Test [8] concerns Leptospira interrogans serovar Autumnalis. The experiment in a line: Antibacterial activity against Leptospira interrogans serovar Autumnalis N2 at 31.25 ug/mL after 2 hrs by micro dilution assay. The method in brief: (§1)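 Preliminary screen by broth microdilution against L. interrogans serovar Autumnalis strain N2, each compound at 500, 250, 125, 62.5 and 31.25 µg/mL. Growth at each concentration was scored as resistance (R) or inhibition (I), and the MIC was taken from these scores. Triplicates.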

Test [9] can be described thus: Antibacterial activity against Leptospira interrogans serovar Pomona after 2 hrs by micro dilution assay.
The nature of test [10]: (§2) Antibacterial activity against Leptospira interrogans serovar Semaranga after 2 hrs by micro dilution assay.
In test [11] the test system is Leptospira interrogans serovar Autumnalis. Nature of the test: Antibacterial activity against Leptospira interrogans serovar Autumnalis N2 at 62.5 ug/mL after 2 hrs by micro dilution assay. The method in brief:
as §1

Test [12] is described as follows: Antibacterial activity against Leptospira interrogans serovar Javanica Poi after 2 hrs by micro dilution assay.
In test [13] the test system is Leptospira interrogans serovar Autumnalis. The experiment in a line: Antibacterial activity against Leptospira interrogans serovar Autumnalis N2 at 500 ug/mL after 2 hrs by micro dilution assay. The method in brief: as §1
Test [14] is described as follows: Antibacterial activity against Leptospira interrogans serovar Bataviae Swart after 2 hrs by micro dilution assay.
Test [15] in a line: Antibacterial activity against Leptospira interrogans serovar Australis Ballico after 2 hrs by micro dilution assay.
Test [16] relates to Leptospira interrogans serovar Autumnalis. Nature of the test: Antibacterial activity against Leptospira interrogans serovar Autumnalis N2 at 250 ug/mL after 2 hrs by micro dilution assay. The method in brief: as §1
The nature of test [17]: Antibacterial activity against Leptospira interrogans serovar Hardjo Hardjoprajitno after 2 hrs by micro dilution assay.
For test [18], the system named is Leptospira interrogans serovar Autumnalis. Nature of the test: Antibacterial activity against Leptospira interrogans serovar Autumnalis N2 at 125 ug/mL after 2 hrs by micro dilution assay. The method in brief:
as §1

The test system of test [19] is Leptospira interrogans. Described as §2.

`COc1ccc(C2=C3C(=O)ON=C3CC(C)(C)O2)cc1`: the minimal inhibitory concentration (MIC) is 250 µg/mL (≈ 915 µM) in [1]; 125 µg/mL (≈ 457 µM) in test [2]; 250 µg/mL (≈ 915 µM) in [3]; 250 µg/mL (≈ 915 µM) in test [4]; 250 µg/mL (≈ 915 µM) in [5]; 250 µg/mL (≈ 915 µM) in [6]. The minimum inhibitory concentration (MIC) in test [7] worked out at 250 µg/mL (≈ 915 µM); in [9] it was 250 µg/mL (≈ 915 µM); in test [10], 500 µg/mL (≈ 1830 µM); in test [12], 250 µg/mL (≈ 915 µM); in test [14], 250 µg/mL (≈ 915 µM); in test [15], 125 µg/mL (≈ 457 µM). For the same compound, in [17], the MIC is 250 µg/mL (≈ 915 µM). Moreover, the outcome in test [8], in test [11] and in [18] was inactive. In addition, the result in test [13] and in [16] was Active.
As for `COc1cc(OC)c2c(O)c3c(cc2c1)OC(C)(C)CC3=O`, the result in [8], in [11], in test [13], in test [16] and in test [18] was inactive.
With `CC1(C)CC2=NOC(=O)C2=C(c2ccccc2)O1`, the result in test [8], in test [11], in [13], in test [16] and in test [18] was inactive.
Take `CC1(C)CC2=NOC(=O)C2=C(c2ccccc2Cl)O1`: the result in test [8], in [11], in [13], in [16] and in [18] was inactive.
Consider `COc1cc(OC)c2c(O)c3c(cc2c1)OC(C)C(C)C3=O` (stereo not given), for which the result in test [8], in test [11], in [13], in test [16] and in test [18] was inactive.
As to `CCC1=C2C(=O)ON=C2CC(C)(C)O1`, the MIC in [1] amounted to 250 µg/mL (≈ 1280 µM); in test [2], 250 µg/mL (≈ 1280 µM); in test [3], 250 µg/mL (≈ 1280 µM); in test [4], 250 µg/mL (≈ 1280 µM); in test [5], 125 µg/mL (≈ 640 µM); in [6] it was 250 µg/mL (≈ 1280 µM). Besides, the MIC in [7] was found to be 250 µg/mL (≈ 1280 µM); in [9], 250 µg/mL (≈ 1280 µM); in [12] it was 250 µg/mL (≈ 1280 µM); in test [14] it was 125 µg/mL (≈ 640 µM); in test [15], 250 µg/mL (≈ 1280 µM); in test [17], 250 µg/mL (≈ 1280 µM). Moreover, the result in test [8], in test [11] and in [18] was inactive. Besides, the MIC entry in test [19] was “inactive”. Also, the outcome in test [13] and in [16] was Active.
With `CC1(C)CC2=NOC(=O)C2=C(c2cccc3ccccc23)O1`, the MIC in [1] came to 250 µg/mL (≈ 852 µM); in test [2], 125 µg/mL (≈ 426 µM); in test [3], 500 µg/mL (≈ 1700 µM); in test [4], 250 µg/mL (≈ 852 µM); in test [5], 250 µg/mL (≈ 852 µM); in [6], 250 µg/mL (≈ 852 µM). In addition, the MIC came out at 250 µg/mL (≈ 852 µM) in test [7]; 500 µg/mL (≈ 1700 µM) in [9]; 500 µg/mL (≈ 1700 µM) in test [10]; 500 µg/mL (≈ 1700 µM) in [12]; 125 µg/mL (≈ 426 µM) in test [14]; 125 µg/mL (≈ 426 µM) in test [15]. Besides, the lowest concentration to inhibit growth in test [17] (MIC) was 500 µg/mL (≈ 1700 µM). In addition, the result in [8], in test [11] and in test [18] was inactive. In addition, the result in [13] and in test [16] was Active.
`CC1=C2C(=O)ON=C2CC(C)(C)O1`: the MIC in test [1] stood at 250 µg/mL (≈ 1380 µM); in test [2], 500 µg/mL (≈ 2760 µM); in test [3] it was 250 µg/mL (≈ 1380 µM); in test [4], 500 µg/mL (≈ 2760 µM); in test [5], 250 µg/mL (≈ 1380 µM); in test [6], 500 µg/mL (≈ 2760 µM). Also, the minimum inhibitory concentration (MIC) in test [7] amounted to 125 µg/mL (≈ 690 µM); in test [9], 250 µg/mL (≈ 1380 µM); in test [10], 500 µg/mL (≈ 2760 µM); in [12] it was 500 µg/mL (≈ 2760 µM); in test [14], 250 µg/mL (≈ 1380 µM); in test [15] it was 500 µg/mL (≈ 2760 µM). Besides, the minimum inhibitory concentration (MIC) in test [17] was 500 µg/mL (≈ 2760 µM). For the same compound, the result in test [8], in test [11], in [16] and in test [18] was inactive. The result in test [13] was Active.
On to `CC1(C)CC2=NOC(=O)C2=C(c2ccco2)O1`, for which the result in test [8], in test [11], in test [13], in [16] and in [18] was inactive.
For `COc1cc(OC)cc(C2=C3C(=O)ON=C3CC(C)(C)O2)c1`, the result in test [8], in [11], in test [13], in test [16] and in test [18] was inactive.
For `COc1cc(OC)c2c(O)c3c(cc2c1)OC(C)CC3=O` (stereo not given), the outcome in test [8], in test [11], in test [13], in test [16] and in test [18] was inactive.
Regarding `CC1(C)CC2=NOC(=O)C2=C(c2ccc(Cl)cc2)O1`, the minimum inhibitory concentration (MIC) stood at 125 µg/mL (≈ 450 µM) in test [1]; 250 µg/mL (≈ 900 µM) in test [2]; 250 µg/mL (≈ 900 µM) in test [3]; 250 µg/mL (≈ 900 µM) in test [4]; 250 µg/mL (≈ 900 µM) in [5]; 250 µg/mL (≈ 900 µM) in test [6]. Besides, the MIC in [7] came out at 250 µg/mL (≈ 900 µM); in [9], 250 µg/mL (≈ 900 µM); in test [12] it was 250 µg/mL (≈ 900 µM); in [14] it was 250 µg/mL (≈ 900 µM); in [15], 125 µg/mL (≈ 450 µM); in test [17] it was 250 µg/mL (≈ 900 µM). The outcome in test [8], in [11] and in [18] was inactive. The MIC result in test [19] was “inactive”. Also, the result in test [13] and in test [16] was Active.
In the case of `CC1(C)CC(O)=C2C(=O)c3ccccc3C=C2O1`, the outcome in test [8], in test [11] and in [18] was inactive. Further, the result in test [13] and in test [16] was Active.
For the compound `CC1(C)CC(=O)c2c(cc3ccccc3c2O)O1`, the outcome in test [8], in [11], in test [16] and in test [18] was inactive. The outcome in [13] was Active.
`CC1CC(=O)c2c(cc3ccccc3c2O)O1` (stereo not given): the outcome in test [8], in [11] and in test [18] was inactive. In addition, the outcome in test [13] and in test [16] was Active.
